The values below come from publication PMC7720656 (Journal of medicinal chemistry, 2020).

For data set [1] the following is noted: mice, 10 mg/kg iv; ref Bouley [25]; cited from earlier work.
The next data set deals with S. aureus ATCC29213. Description: MIC by microdilution, S. aureus ATCC29213. Type of data set: cell-based, Staphylococcus aureus. To be noted: for increase in MIC with added bovine serum albumin: S. aureus ATCC29213; for antibacterial activity in words / antibacterial activity, active / inactive: by MIC with S. aureus ATCC29213. For orientation: In broth dilution the organism is exposed to a series of concentrations in liquid medium.

In the next data set the test system is MRSA strain NRS70. Description: Time-kill assays. In kind it is cell-based, Staphylococcus aureus. As to conditions: NRS70, 0.5 to 16 × MIC. The method, boiled down: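 Cultures of MRSA NRS70 were exposed to the test compound, with a no-antibiotic control tube. At 3, 6, 12 and 24 h, aliquots were plated on LB agar for colony counts, with a detection limit of >50 CFU/mL. A ≥3-log10 drop from the starting inoculum counted as bactericidal. Run in triplicate.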

The conditions of data set [2]: plasma protein binding; ref [26]; cited from earlier work.
A short description of the next data set: Pharmacokinetics in mice. To be noted: for clearance relative to hepatic blood flow: mice. Type of data set: in vivo.
Data set [3] has as its system S. haemolyticus ATCC 29970. Description: MIC against Gram-positive organisms. In kind it is cell-based. To be noted: Staphylococcus haemolyticus, ATCC29970, read-out: MIC S. haemolyticus ATCC 29970.
The next data set concerns the target allosteric site of PBP2a. As to conditions: read-out: Kd for binding to the allosteric site of PBP2a; ref [23]; cited from earlier work.

Molecules are shown by their SMILES. Entries after “also recorded” stand apart in the source; their conditions may differ. Marks after values point to notes of the source that are not given here.

`N#Cc1ccc(/C=C/c2nc3ccccc3c(=O)n2-c2cccc(C(=O)O)c2)cc1` [compound 1, (E)-3-(3-Carboxyphenyl)-2-(4-cyanostyryl)quinazolin-4(3H)-one]: the CL in data set [1] was 6.9 mL/min/kg. In addition, in the data set with S. aureus ATCC29213, the “increase in MIC with added bovine serum albumin” value (“increase in MIC” for short) is ≤ 4 fold and the “antibacterial activity in words” value is given as “potent activity”. Besides, the “time-kill behaviour of compound alone” value in the data set with MRSA strain NRS70 is on record as “bacteriostatic”. `O=C(O)c1cccc(-n2c(/C=C/C3CC3)nc3ccccc3c2=O)c1` [compound 48]: in the data set with S. aureus ATCC29213, the “antibacterial activity in words” value is on record as “loss of activity”. Turning to `C#Cc1ccc(/C=C/c2nc3ccccc3c(=O)n2-c2cccc(C(=O)O)c2)cc1` [compound 57], the “antibacterial activity, active / inactive” value in the data set with S. aureus ATCC29213 is reported as “active”. For the same compound, the PPB in data set [2] was 99.6 ± 0.04^h %. For the compound `O=C(O)c1cccc(-n2c(/C=C/c3ccc(Cl)cc3)nc3ccccc3c2=O)c1` [compound 58], in the data set with S. aureus ATCC29213, the “increase in MIC” value is on record as ≤ 4 fold and the “antibacterial activity, active / inactive” value is “active”.

For the compound `O=C(O)c1cccc(-n2c(/C=C/c3ccc(I)cc3)nc3ccccc3c2=O)c1` [compound 59], the “antibacterial activity, active / inactive” value with S. aureus ATCC29213 is listed as “active”. On to `N#Cc1ccc(/C=C/c2nc3ccccc3c(=O)n2-c2cc(C(=O)O)ccc2F)cc1` [compound 73, (E)-3-(5-Carboxy-2-fluorophenyl)-2-(4-cyanostyryl)-quinazolin-4(3H)-one], for which the clearance (commonly the volume of plasma or blood freed of the substance per unit of time) in “Pharmacokinetics in mice” (female, ICR, mouse, plasma, iv, 10 mg/kg) came to 7.7 mL/min/kg. Further, the “clearance relative to hepatic blood flow” value in “Pharmacokinetics in mice” (10 mg/kg iv) is < 10%. In the data set with S. aureus ATCC29213, the “increase in MIC” value is recorded as ≤ 4 fold and the “antibacterial activity, active / inactive” value is “active”. For the same compound, the “time-kill behaviour of compound alone” value in the data set on MRSA strain NRS70 was “bacteriostatic”. For the same compound, the MIC (usually the smallest concentration in the dilution series that meets the test's criterion for growth inhibition) in data set [3] was ≤ 4 µg/mL.

Take `N#Cc1ccc(/C=C/c2nc3ccccc3c(=O)n2-c2cc(C(=O)O)ccc2Cl)cc1` [compound 74]: in the data set with S. aureus ATCC29213, the “antibacterial activity in words” value is on record as “retained acceptable MIC values” and the “antibacterial activity, active / inactive” value was “active”. In the case of `Cc1ccc(C(=O)O)cc1-n1c(/C=C/c2ccc(C#N)cc2)nc2ccccc2c1=O` [compound 75], in the data set with S. aureus ATCC29213, the “antibacterial activity in words” value is “retained acceptable MIC values” and the “antibacterial activity, active / inactive” value was “active”.

As for `N#Cc1ccc(/C=C/c2nc3ccccc3c(=O)n2-c2cc(C(=O)O)ccc2C(F)(F)F)cc1` [compound 76], in the data set with S. aureus ATCC29213, the “antibacterial activity in words” value was “loss of antibacterial property” and the “antibacterial activity, active / inactive” value is “inactive”. For `N#Cc1ccc(/C=C/c2nc3ccccc3c(=O)n2-c2cc(O)cc(C(=O)O)c2)cc1` [compound 77], in the data set on S. aureus ATCC29213, the “antibacterial activity, active / inactive” value is “inactive”. Consider `N#Cc1ccc(/C=C/c2nc3ccccc3c(=O)n2-c2cc(C(=O)O)ccc2O)cc1` [compound 78], for which, in the data set on S. aureus ATCC29213, the “antibacterial activity in words” value is reported as “loss of antibacterial property” and the “antibacterial activity, active / inactive” value is “inactive”. As to `COc1ccc(C(=O)O)cc1-n1c(/C=C/c2ccc(C#N)cc2)nc2ccccc2c1=O` [compound 79], the “antibacterial activity in words” value in the data set with S. aureus ATCC29213 is listed as “loss of antibacterial property”. Take `N#Cc1ccc(/C=C/c2nc3ccccc3c(=O)n2-c2cccc(C(=O)O)c2O)cc1` [compound 81]: the “antibacterial activity in words” value in the data set on S. aureus ATCC29213 is on record as “loss of antibacterial property”. For `N#Cc1ccc(/C=C/c2nc3ccccc3c(=O)n2-c2cccc(C(=O)O)n2)cc1` [compound 83], the “antibacterial activity in words” value with S. aureus ATCC29213 is given as “loss of antibacterial property; also recorded: loss of activity”. On to `N#Cc1ccc(/C=C/c2nc3ccccc3c(=O)n2-c2cc(C(=O)O)ccn2)cc1` [compound 84], for which the “antibacterial activity in words” value with S. aureus ATCC29213 is “loss of antibacterial property; also recorded: loss of activity”.

As to `N#Cc1ccc(/C=C/c2nc3ccccc3c(=O)n2-c2cccc(NC(=O)C(F)(F)F)c2)cc1` [compound 88], in the data set on S. aureus ATCC29213, the “antibacterial activity, active / inactive” value is “active”.

Take `N#Cc1ccc(/C=C/c2nc3ccccc3c(=O)n2-c2cccc(NC(=O)NCc3cnc[nH]3)c2)cc1` [compound 92]: the “antibacterial activity in words” value in the data set on S. aureus ATCC29213 is reported as “detrimental to the activity”. On the same count and under the same terms, under `N#Cc1ccc(/C=C/c2nc3ccccc3c(=O)n2-c2cccc(NC(=O)NCCc3cnc[nH]3)c2)cc1` [compound 93] stands “detrimental to the activity”. Consider `N#Cc1ccc(/C=C/c2nc3ccccc3c(=O)n2-c2cccc(S(N)(=O)=O)c2)cc1` [compound 94], for which the “clearance relative to hepatic blood flow” value in “Pharmacokinetics in mice” (5 mg/kg iv) is > 10%. Besides, in the data set with S. aureus ATCC29213, the “increase in MIC” value was ≤ 4 fold and the “antibacterial activity, active / inactive” value is “active”. As for `CC(=O)NS(=O)(=O)c1cccc(-n2c(/C=C/c3ccc(C#N)cc3)nc3ccccc3c2=O)c1` [compound 95], the “antibacterial activity, active / inactive” value in the data set on S. aureus ATCC29213 is “active”. For the compound `N#Cc1ccc(/C=C/c2nc3ccccc3c(=O)n2-c2cccc(CNC(=O)C(F)(F)F)c2)cc1` [compound 99], in the data set on S. aureus ATCC29213, the “antibacterial activity, active / inactive” value is recorded as “active”. Turning to `N#Cc1ccc(/C=C/c2nc3ccccc3c(=O)n2-c2cccc(N)c2)cc1` [compound 111], the “antibacterial activity in words” value in the data set on S. aureus ATCC29213 was “potent activity”. In the case of `C#Cc1ccc(/C=C/c2nc3ccccc3c(=O)n2-c2cccc(S(N)(=O)=O)c2)cc1` [compound 113], in “Pharmacokinetics in mice” (5 mg/kg iv), the “clearance relative to hepatic blood flow” value is on record as > 10%. With `O=C(O)c1cccc(-n2c(CCc3ccc(F)cc3)nc3ccccc3c2=O)c1` [compound 115], in the data set with S. aureus ATCC29213, the “increase in MIC” value is reported as ≤ 4 fold. For `N#Cc1ccc(CSc2nc3ccccc3c(=O)n2-c2cccc(C(=O)O)c2)cc1` [compound 125], in the data set on S. aureus ATCC29213, the “increase in MIC” value is ≤ 4 fold. For the compound `CCN1CCN(C(=O)N[C@@H](C(=O)N[C@@H]2C(=O)N3[C@@H]2SC(C)(C)[C@@H]3C(=O)O)c2ccccc2)C(=O)C1=O` [piperacillin], at allosteric site of PBP2a, the Kd (usually the equilibrium constant for the complex coming apart) was 400 µM.
